# From ChEMBL document CHEMBL4041468, “Effects of Koumine on Adjuvant- and Collagen-Induced Arthritis in Rats” (J Nat Prod, 2016)
# Calls of active or inactive are those of the source.
# What was measured:
# Rattus norvegicus [1] = test: Antiarthritic activity in Wistar rat type-2 collagen-induced arthritis model assessed as reduction in arthritis index score at 1 mg/kg, ig via gavage administered 10 consecutive days starting from day 20 post type-2 collagen injection; format: functional, organism-based
# How it was run: (§1)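 CIA in male 7-week-old Wistar rats: chicken CII (2 mg/mL in 0.1 M acetic acid) emulsified 1:1 in BCG-containing adjuvant, two intradermal 0.3 mL injections 7 d apart; controls received 0.05 M acetic acid. Gavage from day 20 for 10 d. Scoring, plethysmometry (mean of both hind paws) and von Frey threshold at baseline, pre-dosing and alternate days; n = 10.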
# Rattus norvegicus [2] = test: Antiarthritic activity in Wistar rat type-2 collagen-induced arthritis model assessed as reduction in cartilage space narrowing at 1 mg/kg, ig via gavage administered 10 consecutive days starting from day 20 post type-2 collagen injection by X-ray method; format: functional, organism-based
# Rattus norvegicus [3] = test: Antiarthritic activity in Wistar rat type-2 collagen-induced arthritis model assessed as reduction in serum IL-1beta level at 1 mg/kg, ig via gavage administered 10 consecutive days starting from day 20 post type-2 collagen injection by ELISA method; format: functional, organism-based
# How it was run: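 After 10 d gavage in Wistar CIA rats, trunk blood taken at sacrifice; serum stored at −70 °C. IL-1β and TNF-α measured by commercial ELISA kits per manufacturer. One-way ANOVA with Student–Newman–Keuls test; n = 10/group.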
# Rattus norvegicus [4] = test: Antiarthritic activity in Wistar rat type-2 collagen-induced arthritis model assessed as reduction in mechanical allodynia at 1 mg/kg, ig via gavage administered 10 consecutive days starting from day 20 post type-2 collagen injection; format: functional, organism-based; how it was run: as §1
# Rattus norvegicus [5] = test: Antiarthritic activity in Wistar rat type-2 collagen-induced arthritis model assessed as reduction in hind paw volume at 1 mg/kg, ig via gavage administered 10 consecutive days starting from day 20 post type-2 collagen injection by plethysmometer; format: functional, organism-based; how it was run: as §1
# Rattus norvegicus [6] = test: Antiarthritic activity in Wistar rat type-2 collagen-induced arthritis model assessed as reduction in serum anti-type-2 collagen IgG level at 1 mg/kg, ig via gavage administered 10 consecutive days starting from day 20 post type-2 collagen injection by ELISA method; format: functional, organism-based
# How it was run: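 Serum from Wistar CIA rats collected after completing 10 d gavage dosing (from day 20 post first CII injection) and assayed for anti-CII IgG using a rat anti-CII antibody ELISA kit. One-way ANOVA with Student–Newman–Keuls test; n = 10/group.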
# Rattus norvegicus [7] = test: Antiarthritic activity in Wistar rat type-2 collagen-induced arthritis model assessed as reduction in bone degradation at 1 mg/kg, ig via gavage administered 10 consecutive days starting from day 20 post type-2 collagen injection by X-ray method; format: functional, organism-based
# Rattus norvegicus [8] = test: Antiarthritic activity in Wistar rat type-2 collagen-induced arthritis model assessed as reduction in bone erosion at 1 mg/kg, ig via gavage administered 10 consecutive days starting from day 20 post type-2 collagen injection by X-ray method; format: functional, organism-based
# Rattus norvegicus [9] = test: Antiarthritic activity in Wistar rat type-2 collagen-induced arthritis model assessed as reduction in cartilage degeneration in joints at 15 mg/kg, ig via gavage administered 10 consecutive days starting from day 20 post type-2 collagen injection by hematoxylin and eosin staining based light microscopy; format: functional, organism-based
# How it was run: (§2)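 CIA in male Wistar rats (chicken CII emulsion, two intradermal injections 7 d apart); daily gavage for 10 d from day 20. After treatment, hind limbs X-rayed. Left hind paw joints fixed in 10% formalin, decalcified in 10% EDTA for 28 d at 4 °C, paraffin-embedded, sectioned at 5 μm, H&E-stained and examined by light microscopy at 100×.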
# Rattus norvegicus [10] = test: Antiarthritic activity in Wistar rat type-2 collagen-induced arthritis model assessed as reduction in joint tissue TNF-alpha level at 15 mg/kg, ig via gavage administered 10 consecutive days starting from day 20 post type-2 collagen injection by ELISA method; format: functional, organism-based
# How it was run: (§3)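 CIA Wistar rats dosed by gavage daily for 10 d from day 20 post first CII injection. Trunk blood serum stored at −70 °C. Right hind paw joint tissue homogenized at 200 mg/mL in PBS with 50 U/mL aprotinin, then centrifuged at 3000 rpm for 20 min at 4 °C. IL-1β and TNF-α quantified by ELISA kits in serum and supernatant. n = 10; one-way ANOVA with SNK.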
# Rattus norvegicus [11] = test: Antiarthritic activity in Wistar rat type-2 collagen-induced arthritis model assessed as reduction in serum anti-type-2 collagen IgG level at 15 mg/kg, ig via gavage administered 10 consecutive days starting from day 20 post type-2 collagen injection by ELISA method; format: functional, organism-based
# How it was run: (§4)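 CIA Wistar rats (chicken CII in BCG/IFA emulsion, intradermal twice 7 d apart) gavaged daily for 10 d from day 20. Serum collected after treatment; anti-CII IgG quantified with a rat anti-CII antibody ELISA kit. n = 10 per group; one-way ANOVA with Student−Newman−Keuls.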
# Rattus norvegicus [12] = test: (§5) Antiarthritic activity in ig dosed Lewis rat Freund's adjuvant-induced arthritis model assessed as reduction in mechanical allodynia in ipsilateral hind paw administered through gavage pretreated for 1 hr followed by adjuvant challenge and subsequent treatment for 9 days measured alternate days up to 24 days post dose; format: functional, organism-based
# How it was run: (§6)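 Lewis rats with CFA-induced arthritis (0.1 mL intradermal, right hind paw), gavaged 1 h before induction and daily for 9 d. Mechanical withdrawal threshold measured 1 h after dosing. Rats habituated 30 min in individual cubicles; von Frey filament applied upward to the centre of each hind paw until withdrawal, maximum 55 g. Repeated twice at 10 min intervals; ipsilateral and contralateral paws recorded separately. n = 10; two-way ANOVA.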
# Rattus norvegicus [13] = test: Antiarthritic activity in Wistar rat type-2 collagen-induced arthritis model assessed as reduction in IL-1beta mRNA expression at 15 mg/kg, ig via gavage administered 10 consecutive days starting from day 20 post type-2 collagen injection by qPCR analysis; format: functional, organism-based
# How it was run: (§7)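 Male Wistar rats (7 weeks old) given chicken CII (2 mg/mL in 0.1 M acetic acid) emulsified 1:1 in BCG/IFA adjuvant, two intradermal 0.3 mL injections 7 d apart. Gavage in saline daily for 10 d from day 20. Total RNA from ankle synovial tissue homogenate, reverse transcribed, qPCR in triplicate. Fold change vs blank control by 2−ΔΔCt.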
# Rattus norvegicus [14] = test: Antiarthritic activity in Wistar rat type-2 collagen-induced arthritis model assessed as reduction in serum anti-type-2 collagen IgG level at 3 mg/kg, ig via gavage administered 10 consecutive days starting from day 20 post type-2 collagen injection by ELISA method; format: functional, organism-based; how it was run: as §4
# Rattus norvegicus [15] = test: Antiarthritic activity in Wistar rat type-2 collagen-induced arthritis model assessed as reduction in arthritis index score administered as ig via gavage for 10 consecutive days starting from day 20 post type-2 collagen injection; format: functional
# How it was run: (§8)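 Male Wistar rats (7 weeks old) immunized with chicken CII in CFA/IFA, two intradermal 0.3 mL injections 7 d apart. Oral gavage in saline for 10 consecutive days starting day 20. Evaluation at baseline, predosing, and on alternate days thereafter: arthritis score; plethysmometer volume averaged over both hind paws; von Frey threshold 1 h post-dose (max 55 g, two repeats 10 min apart). n = 10.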
# Rattus norvegicus [16] = test: Antiarthritic activity in Lewis rat Freund's adjuvant-induced arthritis model assessed as change in liver weight at 0.6 to 15 mg/kg, ig administered through gavage pretreated for 1 hr followed by adjuvant challenge subsequent treatment for 9 days measured alternate days up to 24 days post dose; format: functional, organism-based
# How it was run: (§9)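 Female Lewis rats (8 weeks old, 120−140 g) given a single intradermal injection of 0.1 mL CFA (10 mg heat-killed M. tuberculosis per 1 mL paraffin oil) into the right hind paw. Oral gavage in sterile saline 1 h before induction, then daily for the next 9 d. Sacrifice by exsanguination under deep anesthesia 24 d after adjuvant. Spleen, liver and thymus weighed and corrected for body weight (g/100 g). n = 10; one-way ANOVA with Student−Newman−Keuls.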
# Rattus norvegicus [17] = test: Antiarthritic activity in Wistar rat type-2 collagen-induced arthritis model assessed as reduction in mechanical allodynia administered as ig via gavage for 10 consecutive days starting from day 20 post type-2 collagen injection; format: functional; how it was run: as §8
# Rattus norvegicus [18] = test: Antiarthritic activity in Wistar rat type-2 collagen-induced arthritis model assessed as reduction in bone degeneration at 15 mg/kg, ig via gavage administered 10 consecutive days starting from day 20 post type-2 collagen injection by hematoxylin and eosin staining based light microscopy; format: functional, organism-based; how it was run: as §2
# Rattus norvegicus [19] = test: Antiarthritic activity in Wistar rat type-2 collagen-induced arthritis model assessed as reduction in serum TNF-alpha level at 15 mg/kg, ig via gavage administered 10 consecutive days starting from day 20 post type-2 collagen injection by ELISA method; format: functional, organism-based; how it was run: as §3
# Rattus norvegicus [20] = test: Antiarthritic activity in Wistar rat type-2 collagen-induced arthritis model assessed as reduction in cartilage space narrowing at 0.6 to 15 mg/kg, ig via gavage administered 10 consecutive days starting from day 20 post type-2 collagen injection by X-ray method; format: functional, organism-based; how it was run: as §2
# Rattus norvegicus [21] = test: (§10) Antiarthritic activity in Lewis rat Freund's adjuvant-induced arthritis model assessed as reduction in arthritis index score at 3 mg/kg, ig administered through gavage pretreated for 1 hr followed by adjuvant challenge subsequent treatment for 9 days measured alternate days up to 24 days post dose; format: functional, organism-based
# How it was run: (§11)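 Female Lewis rats (8 weeks old) given a single intradermal injection of 0.1 mL CFA (heat-killed M. tuberculosis in paraffin oil) into the right hind paw. Gavage dosing in sterile saline 1 h before induction and daily for 9 d. Arthritis index scored (the paper reports the 18 d reading). n = 10 per group; Kruskal−Wallis with Dunn's test.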
# Rattus norvegicus [22] = test: Antiarthritic activity in Wistar rat type-2 collagen-induced arthritis model assessed as reduction in serum anti-type-2 collagen IgG level at 0.6 mg/kg, ig via gavage administered 10 consecutive days starting from day 20 post type-2 collagen injection by ELISA method; format: functional, organism-based; how it was run: as §4
# Rattus norvegicus [23] = test: Antiarthritic activity in Lewis rat Freund's adjuvant-induced arthritis model assessed as change in thymus weight at 0.6 to 15 mg/kg, ig administered through gavage pretreated for 1 hr followed by adjuvant challenge subsequent treatment for 9 days measured alternate days up to 24 days post dose; format: functional, organism-based; how it was run: as §9
# Rattus norvegicus [24] = test: Antiarthritic activity in Wistar rat type-2 collagen-induced arthritis model assessed as reduction in joint tissue IL-1beta level at 15 mg/kg, ig via gavage administered 10 consecutive days starting from day 20 post type-2 collagen injection by ELISA method; format: functional, organism-based; how it was run: as §3
# Rattus norvegicus [25] = test: as §5, with “in” for “in ig dosed”, “contralateral” for “ipsilateral”, “paw at 0.6 to 15 mg/kg, ig” for “paw”; format: functional, organism-based; how it was run: as §6
# Rattus norvegicus [26] = test: as §10, with “0.6” for “3”, “challenge and” for “challenge”; format: functional, organism-based; how it was run: as §11
# [27] = Toxicity in ig dosed Wistar rat measured 30 mins after administration via gavage at 4 h intervals during first 24 hrs and twice a day thereafter over the next 13 days; format: organism-based; conditions: in vivo, po
# How it was run: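 OECD 425 up-and-down procedure in ten 7-week-old male Wistar rats, fasted overnight. Single gavage dose at 10 mL/kg, starting at 300 mg/kg with a progression factor of 1/0.75. Survival checked at 30 min, every 4 h for 24 h, then twice daily for 13 d. LD50 reported with a 95% confidence interval.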
# Rattus norvegicus [28] = test: Antiarthritic activity in Lewis rat Freund's adjuvant-induced arthritis model assessed as change in spleen weight at 0.6 to 15 mg/kg, ig administered through gavage pretreated for 1 hr followed by adjuvant challenge subsequent treatment for 9 days measured alternate days up to 24 days post dose; format: functional, organism-based; how it was run: as §9
# Rattus norvegicus [29] = test: Antiarthritic activity in Wistar rat type-2 collagen-induced arthritis model assessed as reduction in TNF-alpha mRNA expression at 15 mg/kg, ig via gavage administered 10 consecutive days starting from day 20 post type-2 collagen injection by qPCR analysis; format: functional, organism-based; how it was run: as §7
# Rattus norvegicus [30] = test: Antiarthritic activity in Wistar rat type-2 collagen-induced arthritis model assessed as reduction in serum IL-1beta level at 3 to 15 mg/kg, ig via gavage administered 10 consecutive days starting from day 20 post type-2 collagen injection by ELISA method; format: functional, organism-based; how it was run: as §3
# Rattus norvegicus [31] = test: Antiarthritic activity in Wistar rat type-2 collagen-induced arthritis model assessed as reduction in bone degradation at 0.6 to 15 mg/kg, ig via gavage administered 10 consecutive days starting from day 20 post type-2 collagen injection by X-ray method; format: functional, organism-based; how it was run: as §2
# Rattus norvegicus [32] = test: Antiarthritic activity in Lewis rat Freund's adjuvant-induced arthritis model assessed as reduction in arthritis index score at 15 mg/kg, ig administered through gavage pretreated for 1 hr followed by adjuvant challenge subsequent treatment for 9 days measured alternate days up to 24 days post dose; format: functional, organism-based; how it was run: as §11
# Rattus norvegicus [33] = test: Antiarthritic activity in Wistar rat type-2 collagen-induced arthritis model assessed as reduction in bone erosion at 0.6 to 15 mg/kg, ig via gavage administered 10 consecutive days starting from day 20 post type-2 collagen injection by X-ray method; format: functional, organism-based; how it was run: as §2
compound,measurement,setting,value
CN(Cc1cnc2nc(N)nc(N)c2n1)c1ccc(C(=O)N[C@@H](CCC(=O)O)C(=O)O)cc1,Activity,Rattus norvegicus [1],Active
same,Activity,Rattus norvegicus [2],Active
same,Activity,Rattus norvegicus [3],Active
same,Activity,Rattus norvegicus [4],Active
same,Activity,Rattus norvegicus [5],Active
same,Activity,Rattus norvegicus [6],Active
same,Activity,Rattus norvegicus [7],Active
same,Activity,Rattus norvegicus [8],Active
C=C[C@@]12CN(C)[C@H]3C[C@]14C(=Nc1ccccc14)[C@H]1C[C@@H]2[C@@H]3CO1,Activity,Rattus norvegicus [9],Active
same,Activity,Rattus norvegicus [10],Active
same,Activity,Rattus norvegicus [11],Active
same,Activity,Rattus norvegicus [12],Dose-dependent effect
same,Activity,Rattus norvegicus [13],Active
same,Activity,Rattus norvegicus [14],Active
same,Activity,Rattus norvegicus [15],Dose-dependent effect
same,Activity,Rattus norvegicus [16],Active
same,Activity,Rattus norvegicus [17],Dose-dependent effect
same,Activity,Rattus norvegicus [18],Active
same,Activity,Rattus norvegicus [19],Active
same,Activity,Rattus norvegicus [20],Active
same,Activity,Rattus norvegicus [21],Active
same,Activity,Rattus norvegicus [22],inactive
same,Activity,Rattus norvegicus [23],Active
same,Activity,Rattus norvegicus [24],Active
same,Activity,Rattus norvegicus [25],inactive
same,Activity,Rattus norvegicus [26],Active
same,LD50 at 14 days,[27],300 mg/kg
same,Activity,Rattus norvegicus [28],inactive
same,Activity,Rattus norvegicus [29],Active
same,Activity,Rattus norvegicus [30],Active
same,Activity,Rattus norvegicus [31],Active
same,Activity,Rattus norvegicus [32],Active
same,Activity,Rattus norvegicus [33],Active
